# Measurements published in ChEMBL document CHEMBL3351270, “Curcumolide, a unique sesquiterpenoid with anti-inflammatory properties from Curcuma wenyujin” (Bioorg Med Chem Lett, 2015).
# Activity calls are given as the source filed them. The calls are words filed in the database; no cut-off is given here.
# Columns and labels:
# [1] = tested on: RAW264.7; experiment: Antiinflammatory activity in mouse RAW264.7 cells assessed as inhibition of LPS-induced increase in TNF-alpha level at 10 uM incubated for 2 hrs prior to LPS challenge measured after 22 hrs by ELISA relative to control; format: functional
# Summary of the method: (§1)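 RAW 264.7 macrophages pretreated 2 h with compound (0–20 µM) or 10 µM hydrocortisone as positive control, then exposed to LPS for a further 22 h. TNF-α, IL-1β and IL-6 in culture medium determined by ELISA. Means ± SEM from four independent experiments.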
# [2] = tested on: RAW264.7; experiment: Antiinflammatory activity in mouse RAW264.7 cells assessed as inhibition of LPS-induced increase in IL-1beta level at 10 uM incubated for 2 hrs prior to LPS challenge measured after 22 hrs by ELISA relative to control; format: functional; summary of the method: as §1
# [3] = tested on: RAW264.7; experiment: Antiinflammatory activity in mouse RAW264.7 cells assessed as inhibition of LPS-induced nitric oxide production at 10 uM incubated for 2 hrs prior to LPS challenge measured after 22 hrs relative to vehicle-treated control; format: functional
# Summary of the method: (§2)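 Cells treated 2 h with compound (0–20 µM) or 10 µM hydrocortisone, followed by LPS for a further 22 h. NO production estimated as nitrite in culture medium by Griess reaction. Inhibition expressed as blocked ratio. Means ± SEM, four independent experiments.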
# [4] = tested on: RAW264.7; experiment: Antiinflammatory activity in mouse RAW264.7 cells assessed as inhibition of LPS-induced increase in IL-6 level at 10 uM incubated for 2 hrs prior to LPS challenge measured after 22 hrs by ELISA relative to control; format: functional; summary of the method: as §1
# [5] = tested on: RAW264.7; experiment: Antiinflammatory activity in mouse RAW264.7 cells assessed as inhibition of LPS-induced increase in IL-1beta level incubated for 2 hrs prior to LPS challenge measured after 22 hrs by ELISA; format: functional, cell-based; summary of the method: as §1
# [6] = tested on: RAW264.7; experiment: Antiinflammatory activity in mouse RAW264.7 cells assessed as inhibition of LPS-induced increase in IL-1beta level at 20 uM incubated for 2 hrs prior to LPS challenge measured after 22 hrs by ELISA relative to control; format: functional; summary of the method: as §1
# [7] = tested on: RAW264.7; experiment: Antiinflammatory activity in mouse RAW264.7 cells assessed as inhibition of LPS-induced ROS generation at 10 uM incubated for 2 hrs prior to LPS challenge measured after 22 hrs by spectrophotometry relative to vehicle-treated control; format: functional
# Summary of the method: (§3)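 Compound (0–20 µM) applied to RAW 264.7 cells for 2 h, then LPS added for a further 22 h. Cells harvested, loaded with 10 µM DCFH-DA for 20 min, washed twice with cold PBS. Intracellular ROS read as arbitrary fluorescence units. Means ± SEM, four independent experiments.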
# [8] = molecular target: Transcription factor p65 (Mus musculus) (UniProt Q04207); experiment: Antiinflammatory activity in mouse RAW264.7 cells assessed as inhibition of LPS-induced DNA binding activity of NF-kappaB p65 at 20 uM incubated for 1 hr prior to LPS challenge measured after 30 mins by ELISA relative to vehicle-treated control; format: cell-based
# Chain of Transcription factor p65 (Mus musculus) (Q04207 whole entry): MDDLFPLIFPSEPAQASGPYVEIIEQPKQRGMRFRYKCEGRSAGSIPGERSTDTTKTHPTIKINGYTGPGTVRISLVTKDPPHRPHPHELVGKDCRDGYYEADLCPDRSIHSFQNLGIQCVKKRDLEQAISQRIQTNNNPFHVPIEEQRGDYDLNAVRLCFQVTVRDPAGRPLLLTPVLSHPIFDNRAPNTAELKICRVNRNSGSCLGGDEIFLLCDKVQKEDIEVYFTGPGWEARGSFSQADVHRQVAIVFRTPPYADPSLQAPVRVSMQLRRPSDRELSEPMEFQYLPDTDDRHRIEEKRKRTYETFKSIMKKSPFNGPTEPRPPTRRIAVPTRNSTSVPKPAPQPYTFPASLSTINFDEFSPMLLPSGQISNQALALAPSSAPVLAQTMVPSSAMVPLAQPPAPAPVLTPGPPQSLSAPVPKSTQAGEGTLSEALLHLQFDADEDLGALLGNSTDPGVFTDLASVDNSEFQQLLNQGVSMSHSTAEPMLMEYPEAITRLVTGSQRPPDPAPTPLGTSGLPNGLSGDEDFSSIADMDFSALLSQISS
# Summary of the method: (§4)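 RAW264.7 cells preincubated with compound (0–20 µM) for 1 h, then stimulated with LPS for 30 min. NF-κB p65 DNA-binding activity quantified by ELISA-based TransAM p65 transcription factor kit. Means ± SEM of three independent experiments. LPS given at 0.5 µg/mL.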
# [9] = tested on: RAW264.7; experiment: Antiinflammatory activity in mouse RAW264.7 cells assessed as inhibition of LPS-induced ROS generation at 20 uM incubated for 2 hrs prior to LPS challenge measured after 22 hrs by spectrophotometry relative to vehicle-treated control; format: functional; summary of the method: as §3
# [10] = molecular target: Transcription factor p65 (Mus musculus) (UniProt Q04207); experiment: Antiinflammatory activity in mouse RAW264.7 cells assessed as inhibition of LPS-induced DNA binding activity of NF-kappaB p65 at 2 uM incubated for 1 hr prior to LPS challenge measured after 30 mins by ELISA relative to vehicle-treated control; format: cell-based; summary of the method: as §4
# [11] = tested on: RAW264.7; experiment: Antiinflammatory activity in mouse RAW264.7 cells assessed as inhibition of LPS-induced ROS generation incubated for 2 hrs prior to LPS challenge measured after 22 hrs by spectrophotometry relative to vehicle-treated control; format: functional, cell-based; summary of the method: as §3
# [12] = molecular target: Transcription factor p65 (Mus musculus) (UniProt Q04207); experiment: Antiinflammatory activity in mouse RAW264.7 cells assessed as inhibition of LPS-induced NF-kappaB p65 subunit nuclear translocation at 20 uM incubated for 1 hr prior to LPS challenge measured after 30 mins by immunofluorescence assay relative to vehicle-treated control; format: cell-based
# Summary of the method: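 Immunofluorescence: RAW 264.7 cells pretreated with 20 µM compound for 1 h, then LPS for 30 min. p65 subunit localization (cytoplasm vs nucleus) imaged by fluorescence microscopy.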
# [13] = tested on: RAW264.7; experiment: Antiinflammatory activity in mouse RAW264.7 cells assessed as inhibition of LPS-induced nitric oxide production at 20 uM incubated for 2 hrs prior to LPS challenge measured after 22 hrs relative to vehicle-treated control; format: functional; summary of the method: as §2
# [14] = tested on: RAW264.7; experiment: Cytotoxicity against mouse RAW264.7 cells assessed as cell viability at 0.01 to 100 uM after 24 hrs by MTT assay; format: cell-based; conditions: raw264.7, 24 h
# Summary of the method: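 Viability of RAW 264.7 cells measured by MTT after 24 h exposure to compound at 0.01–100 µM.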
# [15] = tested on: RAW264.7; experiment: Antiinflammatory activity in mouse RAW264.7 cells assessed as inhibition of LPS-induced increase in TNF-alpha level at 20 uM incubated for 2 hrs prior to LPS challenge measured after 22 hrs by ELISA relative to control; format: functional; summary of the method: as §1
# [16] = tested on: RAW264.7; experiment: Antiinflammatory activity in mouse RAW264.7 cells assessed as inhibition of LPS-induced increase in IL-6 level at 20 uM incubated for 2 hrs prior to LPS challenge measured after 22 hrs by ELISA relative to control; format: functional; summary of the method: as §1
# [17] = tested on: RAW264.7; experiment: Antiinflammatory activity in mouse RAW264.7 cells assessed as inhibition of LPS-induced nitric oxide production incubated for 2 hrs prior to LPS challenge measured after 22 hrs relative to vehicle-treated control; format: functional, cell-based; summary of the method: as §2
# [18] = molecular target: Transcription factor p65 (Mus musculus) (UniProt Q04207); experiment: Antiinflammatory activity in mouse RAW264.7 cells assessed as inhibition of LPS-induced DNA binding activity of NF-kappaB p65 at 10 uM incubated for 1 hr prior to LPS challenge measured after 30 mins by ELISA relative to vehicle-treated control; format: cell-based; summary of the method: as §4
# [19] = tested on: RAW264.7; experiment: Antiinflammatory activity in mouse RAW264.7 cells assessed as inhibition of LPS-induced increase in TNF-alpha level incubated for 2 hrs prior to LPS challenge measured after 22 hrs by ELISA; format: functional, cell-based; summary of the method: as §1
# [20] = tested on: RAW264.7; experiment: Antiinflammatory activity in mouse RAW264.7 cells assessed as inhibition of LPS-induced nitric oxide production at 2 uM incubated for 2 hrs prior to LPS challenge measured after 22 hrs relative to vehicle-treated control; format: functional; summary of the method: as §2
# [21] = tested on: RAW264.7; experiment: Antiinflammatory activity in mouse RAW264.7 cells assessed as inhibition of LPS-induced increase in IL-6 level incubated for 2 hrs prior to LPS challenge measured after 22 hrs by ELISA; format: functional, cell-based; summary of the method: as §1
# [22] = molecular target: Transcription factor p65 (Mus musculus) (UniProt Q04207); experiment: Antiinflammatory activity in mouse RAW264.7 cells assessed as inhibition of LPS-induced DNA binding activity of NF-kappaB p65 incubated for 1 hr prior to LPS challenge measured after 30 mins by ELISA relative to vehicle-treated control; format: cell-based; summary of the method: as §4
structure (smiles),measurement,setting,value
C[C@]12CCC(=O)C=C1CC[C@@H]1[C@@H]2[C@@H](O)C[C@@]2(C)[C@H]1CC[C@]2(O)C(=O)CO,inhibition,[1],Active
same,inhibition,[2],Active
same,inhibition,[3],Active
same,inhibition,[4],Active
CC1=C[C@]2(C(C)(C)O)C[C@]3(OC2=O)[C@@H](C)CC[C@@H]13,inhibition,[5],Dose-dependent effect
same,inhibition at 20 µM,[6],68%
same,inhibition at 10 µM,[7],57.9%
same,inhibition,[8],68%
same,inhibition at 20 µM,[9],82.3%
same,inhibition,[10],36.5%
same,inhibition,[11],Dose-dependent effect
same,inhibition,[12],Active
same,inhibition at 20 µM,[13],71%
same,inhibition at 10 µM,[1],37.6%
same,Activity,[14],Non-toxic
same,inhibition at 20 µM,[15],55.4%
same,inhibition at 10 µM,[2],27.9%
same,inhibition at 20 µM,[16],78.3%
same,inhibition at 10 µM,[3],53.9%
same,inhibition at 10 µM,[4],37.3%
same,inhibition,[17],Dose-dependent effect
same,inhibition,[18],51.3%
same,inhibition,[19],Dose-dependent effect
same,inhibition at 2 µM,[20],25.1%
same,inhibition,[21],Dose-dependent effect
same,inhibition,[22],Dose-dependent effect
